ChEMBL document CHEMBL1221376, “Identification and optimization of novel 2-(4-oxo-2-aryl-quinazolin-3(4H)-yl)acetamide vasopressin V3 (V1b) receptor antagonists” (Bioorg Med Chem Lett, 2010)

Molecular target: T1, Vasopressin V1b receptor (Rattus norvegicus, UniProt P48974)
T1 sequence (P48974 whole entry): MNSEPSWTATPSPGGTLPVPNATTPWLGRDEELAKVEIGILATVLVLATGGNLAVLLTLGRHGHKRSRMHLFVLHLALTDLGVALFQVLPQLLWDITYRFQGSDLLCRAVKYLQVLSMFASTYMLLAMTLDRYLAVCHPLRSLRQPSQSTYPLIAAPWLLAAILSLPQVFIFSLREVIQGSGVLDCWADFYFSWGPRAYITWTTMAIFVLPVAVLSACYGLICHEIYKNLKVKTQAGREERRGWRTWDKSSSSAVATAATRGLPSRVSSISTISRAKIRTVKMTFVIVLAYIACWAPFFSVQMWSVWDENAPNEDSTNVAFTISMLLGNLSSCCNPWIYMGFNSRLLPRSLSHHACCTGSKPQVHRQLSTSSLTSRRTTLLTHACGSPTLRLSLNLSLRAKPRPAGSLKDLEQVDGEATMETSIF
Experiment: Displacement of [3H]AVP from rat vasopressin V3 receptor

IC50 [µM]	Structure (SMILES)
0.21	O=C(Cn1c(-c2ccccc2)nc2ccc(OCCCN3CCOCC3)cc2c1=O)NCC1CC1

Molecular target: Vasopressin V2 receptor (Homo sapiens, UniProt P30518)
Experiment: Displacement of [3H]AVP from human vasopressin V2 receptor

Vasopressin V2 receptor, sequence (P30518 whole entry): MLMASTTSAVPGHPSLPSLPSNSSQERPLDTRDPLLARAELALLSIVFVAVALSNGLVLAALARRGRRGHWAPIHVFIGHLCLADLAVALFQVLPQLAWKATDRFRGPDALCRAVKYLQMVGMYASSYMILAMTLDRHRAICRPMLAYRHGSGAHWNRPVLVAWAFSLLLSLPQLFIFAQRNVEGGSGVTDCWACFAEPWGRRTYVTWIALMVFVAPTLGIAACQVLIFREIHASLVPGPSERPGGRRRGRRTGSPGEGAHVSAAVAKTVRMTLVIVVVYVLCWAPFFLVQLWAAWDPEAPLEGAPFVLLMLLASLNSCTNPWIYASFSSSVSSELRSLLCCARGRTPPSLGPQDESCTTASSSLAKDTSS

IC50 [µM]	Structure (SMILES)
> 100	O=C(Cn1c(-c2ccccc2)nc2ccc(OCCCN3CCOCC3)cc2c1=O)NCC1CC1

Molecular target: T2, Vasopressin V1b receptor (Homo sapiens, UniProt P47901)
T2 sequence (P47901 whole entry): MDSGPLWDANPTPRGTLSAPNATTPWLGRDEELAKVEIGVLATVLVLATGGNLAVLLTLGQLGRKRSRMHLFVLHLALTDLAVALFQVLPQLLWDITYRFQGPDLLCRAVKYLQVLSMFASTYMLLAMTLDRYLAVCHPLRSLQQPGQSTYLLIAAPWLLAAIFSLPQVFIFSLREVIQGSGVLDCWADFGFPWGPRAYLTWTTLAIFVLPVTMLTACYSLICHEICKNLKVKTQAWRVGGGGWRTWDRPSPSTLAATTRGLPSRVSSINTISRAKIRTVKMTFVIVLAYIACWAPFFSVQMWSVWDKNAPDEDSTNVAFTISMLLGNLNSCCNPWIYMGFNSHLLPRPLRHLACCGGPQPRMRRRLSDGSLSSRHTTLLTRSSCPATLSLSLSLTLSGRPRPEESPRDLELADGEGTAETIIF
Experiment: Displacement of [3H]AVP from human vasopresin3 receptor expressed in CHO cells
Format: cell-based
Method in brief: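 Whole-cell binding on CHO cells stably expressing human V3 (V1b) receptor, grown at 37 °C with 5% CO2. Cells seeded at 30,000 per well, cultured overnight at 37 °C, then washed twice with PBS. Serially diluted compounds plus 5 nM [3H]-AVP (final) in PBS with 10 mM MgCl2, 0.1% BSA and 1% DMSO, 30 min at room temperature. Washed, air dried, scintillation counted.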

IC50 [µM]	Structure (SMILES)
5.1	CC(C)C[C@@H](COc1ccc2nc(-c3ccccc3)n(CC(=O)NCC3CC3)c(=O)c2c1)NC(=O)CN
> 100	O=C(Cn1c(-c2ccccc2)nc2ccc(O)cc2c1=O)NCC1CC1
3.6	NCCCOc1ccc2nc(-c3ccccc3)n(CC(=O)NCC3CC3)c(=O)c2c1
0.31	O=C(Cn1c(-c2ccccc2)nc2ccc(OCCCN3CCCCC3)cc2c1=O)NCC1CC1
22	CN1CCN(CCOc2ccc3nc(-c4ccccc4)n(CC(=O)NCC4CC4)c(=O)c3c2)CC1
25.8	O=C(Cn1c(-c2ccccc2)nc2ccc(OCCCN3CCNCC3)cc2c1=O)NCC1CC1
4.8	CN1CCN(CCCCOc2ccc3nc(-c4ccccc4)n(CC(=O)NCC4CC4)c(=O)c3c2)CC1
0.2	CC(C)C[C@@H](COc1ccc2nc(-c3ccccc3)n(CC(=O)NCC3CC3)c(=O)c2c1)NC(=O)[C@@H](N)Cc1ccc(O)cc1
0.71	COC1CCN(CCCOc2ccc3nc(-c4ccccc4)n(CC(=O)NCC4CC4)c(=O)c3c2)CC1
3.8	CCN(CC)CCCOc1ccc2nc(-c3ccccc3)n(CC(=O)NCC3CC3)c(=O)c2c1
30.5	NCC(=O)NCCOc1ccc2nc(-c3ccccc3)n(CC(=O)NCC3CC3)c(=O)c2c1
> 100	O=C(CCc1ccc(O)cc1)NCCOc1ccc2nc(-c3ccccc3)n(CC(=O)NCC3CC3)c(=O)c2c1
1.7	CN1CCN(CCCOc2ccc3nc(-c4ccccc4)n(CC(=O)NCC4CC4)c(=O)c3c2)CC1
0.12	O=C(Cn1c(-c2ccccc2)nc2ccc(OCCCN3CCOCC3)cc2c1=O)NCC1CC1
> 30	NCCCCCOc1ccc2nc(-c3ccccc3)n(CC(=O)NCC3CC3)c(=O)c2c1
> 100	NCCCCCCOc1ccc2nc(-c3ccccc3)n(CC(=O)NCC3CC3)c(=O)c2c1
> 30	NCCCCOc1ccc2nc(-c3ccccc3)n(CC(=O)NCC3CC3)c(=O)c2c1
0.34	O=C(Cn1c(-c2ccccc2)nc2ccc(OCCCN3CCCCCC3)cc2c1=O)NCC1CC1
1.8	O=C(Cn1c(-c2ccccc2)nc2ccc(OCCCN3CCCC3)cc2c1=O)NCC1CC1
2.1	CC(C)C[C@H](N)COc1ccc2nc(-c3ccccc3)n(CC(=O)NCC3CC3)c(=O)c2c1
7.6	CNCCCOc1ccc2nc(-c3ccccc3)n(CC(=O)NCC3CC3)c(=O)c2c1
1.1	O=C(Cn1c(-c2ccccc2)nc2ccc(OCCCN3CCC(O)CC3)cc2c1=O)NCC1CC1
4	NCCOc1ccc2nc(-c3ccccc3)n(CC(=O)NCC3CC3)c(=O)c2c1

Molecular target: Vasopressin V1a receptor (Homo sapiens) (UniProt P37288)
Experiment: Displacement of [3H]AVP from human vasopressin V1a receptor at 5 uM
Method in brief: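 Membrane binding using membranes from CHO cells stably expressing human V1a receptor, with 5 nM [3H]-AVP (final) and test compound in 50 mM Tris–HCl pH 7.4, 5 mM MgCl2, 1 mg/mL BSA and 0.5% DMSO. Incubated 60 min at room temperature, then rapid filtration over polyethylenimine-soaked GF/B filters. Filters washed with ice-cold Tris–HCl, dried 30 min at 55 °C, scintillation counted.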

Vasopressin V1a receptor (Homo sapiens), sequence (P37288 whole entry, looked up): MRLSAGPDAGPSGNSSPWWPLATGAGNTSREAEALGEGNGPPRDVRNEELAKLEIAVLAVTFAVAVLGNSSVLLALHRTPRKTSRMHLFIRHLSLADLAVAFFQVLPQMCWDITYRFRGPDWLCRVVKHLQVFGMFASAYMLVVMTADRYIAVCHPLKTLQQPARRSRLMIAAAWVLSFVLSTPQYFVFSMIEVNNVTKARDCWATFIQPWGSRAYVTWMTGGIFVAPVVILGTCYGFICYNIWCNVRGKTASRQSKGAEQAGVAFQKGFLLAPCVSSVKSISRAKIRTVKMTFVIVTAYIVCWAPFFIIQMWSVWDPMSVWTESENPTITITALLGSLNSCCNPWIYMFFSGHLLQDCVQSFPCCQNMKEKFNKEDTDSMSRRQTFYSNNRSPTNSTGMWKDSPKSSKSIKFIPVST

inhibition [%]	Structure (SMILES)
6	O=C(Cn1c(-c2ccccc2)nc2ccc(OCCCN3CCOCC3)cc2c1=O)NCC1CC1

Molecular target: T3, Oxytocin receptor (Homo sapiens, UniProt P30559)
T3 sequence (P30559 whole entry): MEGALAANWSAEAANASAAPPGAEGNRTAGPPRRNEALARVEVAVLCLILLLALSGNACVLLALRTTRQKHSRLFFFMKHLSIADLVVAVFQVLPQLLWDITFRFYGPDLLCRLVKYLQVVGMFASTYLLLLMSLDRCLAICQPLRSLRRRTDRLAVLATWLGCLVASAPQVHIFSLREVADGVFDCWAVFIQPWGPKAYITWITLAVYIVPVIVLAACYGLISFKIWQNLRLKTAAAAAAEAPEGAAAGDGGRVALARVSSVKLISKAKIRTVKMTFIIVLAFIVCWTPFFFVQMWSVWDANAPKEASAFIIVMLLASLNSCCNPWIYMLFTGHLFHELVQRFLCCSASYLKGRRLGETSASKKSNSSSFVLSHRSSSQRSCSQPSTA
Experiment: Displacement of [3H]oxytocin from human oxytocin receptor

IC50 [µM]	Structure (SMILES)
> 100	O=C(Cn1c(-c2ccccc2)nc2ccc(OCCCN3CCOCC3)cc2c1=O)NCC1CC1
